Measurements from ChEMBL document CHEMBL2385076, “Discovery of 2-((1H-benzo[d]imidazol-1-yl)methyl)-4H-pyrido[1,2-a]pyrimidin-4-ones as novel PKM2 activators” (Bioorg Med Chem Lett, 2013).
Calls of active or inactive are those of the source. The calls are words filed in the database; no cut-off is given here.

Columns and labels:
[1] = biological target: Serine/threonine-protein kinase TAO2 (Homo sapiens) (UniProt Q9UL54); experiment: Inhibition of TAOK2 (unknown origin)
[2] = biological target: Sodium-dependent dopamine transporter (Homo sapiens) (UniProt Q01959); experiment: Binding affinity to human dopamine transporter by radioligand binding assay
How it was run: (§1)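 CEREP panel binding measured by displacement of an antagonist radioligand.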

[3] = biological target: High affinity nerve growth factor receptor (Homo sapiens) (UniProt P04629); experiment: Inhibition of NTRK1 (unknown origin)
[4] = biological target: 5-hydroxytryptamine receptor 2B (Homo sapiens) (UniProt P41595); experiment: Binding affinity to human 5-HT2B receptor by radioligand binding assay
How it was run: (§2)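 CEREP panel binding measured by displacement of an agonist radioligand.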

[5] = biological target: RAC-alpha serine/threonine-protein kinase (Homo sapiens) (UniProt P31749); experiment: Inhibition of AKT1 (unknown origin)
Sequence of RAC-alpha serine/threonine-protein kinase (Homo sapiens) (P31749 whole entry): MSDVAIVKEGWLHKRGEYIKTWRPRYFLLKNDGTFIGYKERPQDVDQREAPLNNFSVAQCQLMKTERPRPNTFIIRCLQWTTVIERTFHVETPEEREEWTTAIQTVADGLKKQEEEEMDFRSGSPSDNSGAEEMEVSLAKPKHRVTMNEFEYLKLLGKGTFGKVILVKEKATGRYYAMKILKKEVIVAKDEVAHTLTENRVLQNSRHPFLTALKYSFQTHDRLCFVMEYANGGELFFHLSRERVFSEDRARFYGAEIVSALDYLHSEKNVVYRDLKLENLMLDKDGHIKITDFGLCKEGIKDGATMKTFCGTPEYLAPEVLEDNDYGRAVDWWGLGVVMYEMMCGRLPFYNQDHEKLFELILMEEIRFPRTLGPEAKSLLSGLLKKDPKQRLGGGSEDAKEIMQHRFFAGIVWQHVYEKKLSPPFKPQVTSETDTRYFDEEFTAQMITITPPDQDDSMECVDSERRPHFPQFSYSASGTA

[6] = biological target: Serine/threonine-protein kinase Sgk1 (Homo sapiens) (UniProt O00141); experiment: Inhibition of SGK (unknown origin)
Sequence of Serine/threonine-protein kinase Sgk1 (Homo sapiens) (O00141 whole entry): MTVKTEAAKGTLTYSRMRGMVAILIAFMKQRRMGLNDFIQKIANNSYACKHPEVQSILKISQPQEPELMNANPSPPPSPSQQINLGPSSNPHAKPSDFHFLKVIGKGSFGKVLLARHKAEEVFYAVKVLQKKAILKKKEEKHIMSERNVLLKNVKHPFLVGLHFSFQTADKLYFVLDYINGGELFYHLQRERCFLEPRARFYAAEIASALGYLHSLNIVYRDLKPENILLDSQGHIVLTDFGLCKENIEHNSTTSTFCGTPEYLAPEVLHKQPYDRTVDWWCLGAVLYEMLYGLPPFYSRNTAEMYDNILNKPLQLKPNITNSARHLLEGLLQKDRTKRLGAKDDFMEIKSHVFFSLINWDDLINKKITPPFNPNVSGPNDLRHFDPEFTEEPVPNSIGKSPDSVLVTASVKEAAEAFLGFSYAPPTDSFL

[7] = biological target: CDK2/Cyclin A2 (Homo sapiens) (UniProt P24941+P20248); experiment: Inhibition of CDK2/cyclin A (unknown origin); type: protein-complex assay
[8] = biological target: Serine/threonine-protein kinase Nek2 (Homo sapiens) (UniProt P51955); experiment: Inhibition of NEK2 (unknown origin)
Sequence of Serine/threonine-protein kinase Nek2 (Homo sapiens) (P51955 whole entry): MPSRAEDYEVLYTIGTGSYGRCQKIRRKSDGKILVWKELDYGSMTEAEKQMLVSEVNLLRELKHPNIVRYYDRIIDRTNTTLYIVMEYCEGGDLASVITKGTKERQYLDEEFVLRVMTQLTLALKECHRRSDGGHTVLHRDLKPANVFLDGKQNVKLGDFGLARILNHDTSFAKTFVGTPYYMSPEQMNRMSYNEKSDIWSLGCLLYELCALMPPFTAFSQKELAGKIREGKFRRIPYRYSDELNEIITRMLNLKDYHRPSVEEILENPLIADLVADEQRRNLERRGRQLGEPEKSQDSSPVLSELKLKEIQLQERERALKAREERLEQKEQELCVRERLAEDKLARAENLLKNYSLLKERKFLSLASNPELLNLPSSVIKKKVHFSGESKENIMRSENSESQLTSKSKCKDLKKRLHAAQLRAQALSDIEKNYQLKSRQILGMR

[9] = biological target: Rho-associated protein kinase 1 (Homo sapiens) (UniProt Q13464); experiment: Inhibition of ROCK1 (unknown origin)
Sequence of Rho-associated protein kinase 1 (Homo sapiens) (Q13464 2-1354 limits assumed): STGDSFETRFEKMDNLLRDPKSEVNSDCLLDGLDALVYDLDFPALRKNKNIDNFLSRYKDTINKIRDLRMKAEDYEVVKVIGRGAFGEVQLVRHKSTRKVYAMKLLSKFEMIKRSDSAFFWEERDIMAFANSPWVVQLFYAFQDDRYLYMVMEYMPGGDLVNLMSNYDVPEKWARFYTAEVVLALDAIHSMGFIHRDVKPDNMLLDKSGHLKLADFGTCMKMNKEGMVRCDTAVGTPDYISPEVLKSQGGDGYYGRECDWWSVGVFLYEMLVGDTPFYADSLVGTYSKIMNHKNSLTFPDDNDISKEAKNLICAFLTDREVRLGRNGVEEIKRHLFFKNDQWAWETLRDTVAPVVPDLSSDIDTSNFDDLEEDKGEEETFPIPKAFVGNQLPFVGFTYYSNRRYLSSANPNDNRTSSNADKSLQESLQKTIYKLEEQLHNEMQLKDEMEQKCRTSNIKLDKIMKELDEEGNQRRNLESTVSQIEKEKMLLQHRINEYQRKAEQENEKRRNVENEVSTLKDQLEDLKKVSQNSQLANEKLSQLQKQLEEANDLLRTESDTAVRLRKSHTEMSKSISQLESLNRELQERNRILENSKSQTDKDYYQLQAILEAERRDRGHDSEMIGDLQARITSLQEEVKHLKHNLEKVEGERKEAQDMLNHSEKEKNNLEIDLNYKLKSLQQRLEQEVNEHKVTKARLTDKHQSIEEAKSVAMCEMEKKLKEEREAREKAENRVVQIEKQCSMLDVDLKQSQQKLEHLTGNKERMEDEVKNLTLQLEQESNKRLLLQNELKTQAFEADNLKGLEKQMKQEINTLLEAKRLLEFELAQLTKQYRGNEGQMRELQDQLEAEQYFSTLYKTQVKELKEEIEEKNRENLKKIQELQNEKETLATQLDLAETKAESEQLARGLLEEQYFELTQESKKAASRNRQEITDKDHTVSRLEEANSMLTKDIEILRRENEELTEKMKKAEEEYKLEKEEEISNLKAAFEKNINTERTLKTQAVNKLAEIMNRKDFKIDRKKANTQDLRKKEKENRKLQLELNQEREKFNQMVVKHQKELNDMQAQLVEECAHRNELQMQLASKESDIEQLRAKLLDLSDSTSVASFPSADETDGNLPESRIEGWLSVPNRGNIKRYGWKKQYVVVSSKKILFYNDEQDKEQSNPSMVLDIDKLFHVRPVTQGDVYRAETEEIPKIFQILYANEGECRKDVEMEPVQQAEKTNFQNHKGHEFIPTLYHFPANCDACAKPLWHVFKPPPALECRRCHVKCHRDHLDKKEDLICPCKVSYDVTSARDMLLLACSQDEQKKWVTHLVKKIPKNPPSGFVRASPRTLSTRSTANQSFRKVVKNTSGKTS

Rattus norvegicus = species: Rattus norvegicus; experiment: Binding affinity to central-type benzodiazepine receptor in rat cerebral cortex; type: tissue-based
[10] = biological target: Mitogen-activated protein kinase kinase kinase kinase 4 (Homo sapiens) (UniProt O95819); experiment: Inhibition of MAP4K4 (unknown origin)
SNU-182 = experiment: Antiproliferative activity against human SNU182 cells at 10 uM after 5 days; type: functional, cell-based
How it was run: (§3)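 Cells plated in Optimem-GlutaMax medium and cultured overnight before exposure to 10 µM compound. Viability measured with CytoTox-Glo after 5 days of treatment.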

Pyruvate kinase PKM = Pyruvate kinase PKM (Homo sapiens, UniProt P14618); experiment: Activation of PKM2 in human Huh7 cells assessed as production of pyruvate and ATP by fluorescence assay; type: cell-based, Huh-7
How it was run: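 Huh7 hepatocellular carcinoma cells were treated with compound and lysed, and the lysate was given PEP and ADP. The pyruvate formed was oxidized by pyruvate oxidase, and the fluorescence, proportional to pyruvate, was read as cellular pyruvate kinase activity.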

HuH-1 (human) = experiment: Antiproliferative activity against human HuH1 cells at 10 uM after 5 days
[11] = biological target: Ephrin type-A receptor 2 (Homo sapiens) (UniProt P29317); experiment: Inhibition of EPHA2 (unknown origin)
[12] = biological target: Cannabinoid receptor 1 (Homo sapiens) (UniProt P21554); experiment: Binding affinity to cannabinoid CB1 receptor (unknown origin)
Homo sapiens [13] = species: Homo sapiens; experiment: Binding affinity to sodium channel site 2 (unknown origin) by radioligand binding assay; how it was run: as §1
[14] = biological target: Adrenergic receptor alpha-1 (Homo sapiens) (UniProt P35348+P25100+P35368); experiment: Binding affinity to alpha-1 adrenergic receptor (unknown origin) by radioligand binding assay
[15] = biological target: Tyrosine-protein kinase ZAP-70 (Homo sapiens) (UniProt P43403); experiment: Inhibition of ZAP70 (unknown origin)
[16] = biological target: Myosin light chain kinase 2, skeletal/cardiac muscle (Homo sapiens) (UniProt Q9H1R3); experiment: Inhibition of MYLK2 (unknown origin)
Sequence of Myosin light chain kinase 2, skeletal/cardiac muscle (Homo sapiens) (Q9H1R3 whole entry): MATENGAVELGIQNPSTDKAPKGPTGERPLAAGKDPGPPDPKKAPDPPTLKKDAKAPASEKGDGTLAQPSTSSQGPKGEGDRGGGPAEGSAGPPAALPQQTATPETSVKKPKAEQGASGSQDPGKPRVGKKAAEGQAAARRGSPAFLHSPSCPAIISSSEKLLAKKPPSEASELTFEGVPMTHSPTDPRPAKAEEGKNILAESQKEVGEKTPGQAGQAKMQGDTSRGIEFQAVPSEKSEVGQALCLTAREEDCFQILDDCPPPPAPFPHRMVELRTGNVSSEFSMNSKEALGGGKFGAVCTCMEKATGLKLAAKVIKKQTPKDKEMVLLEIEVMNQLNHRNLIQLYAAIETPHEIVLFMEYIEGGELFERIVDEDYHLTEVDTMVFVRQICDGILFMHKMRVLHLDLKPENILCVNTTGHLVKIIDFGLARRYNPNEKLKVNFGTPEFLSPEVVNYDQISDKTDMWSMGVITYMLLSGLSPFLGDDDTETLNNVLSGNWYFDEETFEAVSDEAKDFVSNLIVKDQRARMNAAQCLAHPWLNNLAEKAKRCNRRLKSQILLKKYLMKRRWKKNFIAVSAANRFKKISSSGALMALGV

[17] = biological target: Tyrosine-protein kinase ABL1 (Homo sapiens) (UniProt P00519); experiment: Inhibition of ABL1 (unknown origin)
Homo sapiens [18] = species: Homo sapiens; experiment: Binding affinity to L-type calcium channel diltiazem binding site (unknown origin) by radioligand binding assay
[19] = biological target: 3-phosphoinositide-dependent protein kinase 1 (Homo sapiens) (UniProt O15530); experiment: Inhibition of PDK1 (unknown origin)
[20] = biological target: Calcium/calmodulin-dependent protein kinase type II subunit alpha (Homo sapiens) (UniProt Q9UQM7); experiment: Inhibition of CAMK2A (unknown origin)
[21] = biological target: Mu-type opioid receptor (Homo sapiens) (UniProt P35372); experiment: Binding affinity to human mu opioid receptor by radioligand binding assay; how it was run: as §2
Sequence of Mu-type opioid receptor (Homo sapiens) (P35372 whole entry): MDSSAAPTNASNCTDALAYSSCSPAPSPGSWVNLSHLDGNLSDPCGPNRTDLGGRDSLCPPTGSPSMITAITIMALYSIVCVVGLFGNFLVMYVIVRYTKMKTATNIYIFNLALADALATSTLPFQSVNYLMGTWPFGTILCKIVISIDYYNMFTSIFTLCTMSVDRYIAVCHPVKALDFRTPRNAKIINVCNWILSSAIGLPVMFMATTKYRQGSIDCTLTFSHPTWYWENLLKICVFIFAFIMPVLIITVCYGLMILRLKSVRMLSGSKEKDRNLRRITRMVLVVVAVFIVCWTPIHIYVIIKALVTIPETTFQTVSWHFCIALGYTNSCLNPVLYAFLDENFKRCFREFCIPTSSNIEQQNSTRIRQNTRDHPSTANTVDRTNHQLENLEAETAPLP

[22] = biological target: Aurora kinase A (Homo sapiens) (UniProt O14965); experiment: Inhibition of AURKA (unknown origin)
[23] = biological target: Serine/threonine-protein kinase MARK1 (Homo sapiens) (UniProt Q9P0L2); experiment: Inhibition of MARK1 (unknown origin)
SNU-449 = experiment: Antiproliferative activity against human SNU449 cells at 10 uM after 5 days; type: functional, cell-based; how it was run: as §3
[24] = biological target: Insulin receptor (Homo sapiens) (UniProt P06213); experiment: Inhibition of INSR (unknown origin)

Sequence of Serine/threonine-protein kinase TAO2 (Homo sapiens) (Q9UL54 whole entry): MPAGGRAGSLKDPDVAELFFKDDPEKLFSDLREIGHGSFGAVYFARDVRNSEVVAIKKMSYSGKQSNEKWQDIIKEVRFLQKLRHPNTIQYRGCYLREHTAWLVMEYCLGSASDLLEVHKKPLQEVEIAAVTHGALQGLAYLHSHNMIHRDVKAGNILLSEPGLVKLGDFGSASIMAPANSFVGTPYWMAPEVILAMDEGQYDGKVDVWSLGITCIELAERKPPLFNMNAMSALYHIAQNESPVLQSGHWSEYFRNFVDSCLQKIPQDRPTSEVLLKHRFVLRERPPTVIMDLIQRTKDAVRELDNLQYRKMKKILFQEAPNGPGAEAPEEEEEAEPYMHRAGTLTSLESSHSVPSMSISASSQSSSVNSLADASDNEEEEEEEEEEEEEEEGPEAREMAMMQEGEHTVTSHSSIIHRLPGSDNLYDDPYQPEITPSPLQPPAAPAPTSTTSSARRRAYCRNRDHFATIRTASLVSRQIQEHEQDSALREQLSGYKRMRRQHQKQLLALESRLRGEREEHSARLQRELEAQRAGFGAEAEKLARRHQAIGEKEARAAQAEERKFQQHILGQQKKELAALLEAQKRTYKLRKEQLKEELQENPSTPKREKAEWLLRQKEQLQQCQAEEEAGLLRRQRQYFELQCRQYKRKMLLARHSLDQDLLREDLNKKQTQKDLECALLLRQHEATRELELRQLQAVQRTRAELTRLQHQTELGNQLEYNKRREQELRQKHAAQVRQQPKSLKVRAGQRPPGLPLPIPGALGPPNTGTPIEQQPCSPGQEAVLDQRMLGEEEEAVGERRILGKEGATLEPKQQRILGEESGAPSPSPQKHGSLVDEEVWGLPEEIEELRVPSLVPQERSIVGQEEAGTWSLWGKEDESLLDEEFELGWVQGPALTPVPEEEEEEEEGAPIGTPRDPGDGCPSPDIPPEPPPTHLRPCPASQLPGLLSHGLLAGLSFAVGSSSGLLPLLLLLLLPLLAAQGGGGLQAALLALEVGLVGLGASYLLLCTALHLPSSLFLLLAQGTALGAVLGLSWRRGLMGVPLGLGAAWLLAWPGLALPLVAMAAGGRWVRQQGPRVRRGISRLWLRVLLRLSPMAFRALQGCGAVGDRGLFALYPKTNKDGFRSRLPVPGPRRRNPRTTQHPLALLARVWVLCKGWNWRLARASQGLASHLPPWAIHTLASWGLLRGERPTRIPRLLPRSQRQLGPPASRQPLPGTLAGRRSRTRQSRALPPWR

inhibition [1]: inactive
Activity [2]: inactive
inhibition [3]: inactive
Activity [4]: inactive
inhibition [5]: inactive
inhibition [6]: inactive
inhibition [7]: inactive
inhibition [8]: inactive
inhibition [9]: inactive
Activity (Rattus norvegicus): inactive
inhibition [10]: inactive
EC50 (Pyruvate kinase PKM): 70 nM
inhibition [11]: inactive
Activity [12]: inactive
Activity (Homo sapiens [13]): inactive
Activity [14]: inactive
inhibition [15]: inactive
inhibition [16]: inactive
inhibition [17]: inactive
Activity (Homo sapiens [18]): inactive
inhibition [19]: inactive
inhibition [20]: inactive
Activity [21]: inactive
inhibition [22]: inactive
inhibition [23]: inactive
inhibition [24]: inactive
SMILES: Cc1cccc2nc(Cn3cnc4ccccc43)cc(=O)n12
Activity (SNU-182): inactive
Activity (HuH-1 (human)): inactive
Activity (SNU-449): inactive
